ChEMBL document CHEMBL1629579, “Correlating echinocandin MIC and kinetic inhibition of fks1 mutant glucan synthases for Candida albicans: implications for interpretive breakpoints” (Antimicrob Agents Chemother, 2009)
Converted amounts (≈) assume the structure as drawn. Numbered stars: 1 amine (or outer) side, 2 acyl side, 3 side chain; on linkers, the order of the positions; unused ones are H or OH. Bridge positions count the residues as written; N and C are the ends. Square brackets hold non-standard residues; d marks the D form. Peptide text beside a SMILES is read from it. * marks the point of attachment. hTyr(3S-OH,4S-OH,3'-OSO3H) = N[C@H](C(=O)O)[C@H](O)[C@@H](O)c1ccc(O)c(OS(=O)(=O)O)c1; pTerphenylCO(4''-OnC5H11) = CCCCCOc1ccc(-c2ccc(-c3ccc(C(=O)*)cc3)cc2)cc1; Orn(4R-OH,5R-OH) = O=C([C@H](C[C@@H](O)[C@@H](O)N[*:3])N[*:1])[*:2]; hTyr(3S-OH,4S-OH) = N[C@H](C(=O)O)[C@H](O)[C@@H](O)c1ccc(O)cc1; Pro(3S-OH,4S-Me) = C[C@H]1CN[C@H](C(=O)O)[C@H]1O; X1 = CCCCCOc1ccc(-c2cc(-c3ccc(C(=O)*)cc3)no2)cc1; Gln(3R-OH) = NC(=O)C[C@@H](O)[C@H](N)C(=O)O; Hyp = O=C(O)[C@@H]1C[C@@H](O)CN1

Key:
[1] = Inhibition of Candida albicans 90028 1,3-beta-D-glucan synthase subunit FKS1p
Summary of the method: (§1)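 Enzyme is product-entrapped 1,3-β-D-glucan synthase, enriched from membranes of each strain grown at 37°C with shaking in YPD broth to early stationary phase. Filtration polymerization assay uses [3H]UDPG, started by adding enzyme and run 60 min at 25°C. Echinocandins are added as serial dilutions, with 1% DMSO controls for anidulafungin. IC50 is from a variable-slope sigmoidal fit; values are triplicate arithmetic means.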

Candida albicans [2] = assay: Antimicrobial activity against Candida albicans A15-10 harboring FKS1 T1933C mutant gene and FKS1 hotspot1 S645P mutant gene by M27-A3 method; type: functional
Summary of the method: (§2)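 Broth microdilution per CLSI M27-A3 in RPMI 1640, done in triplicate on three separate days. Each strain was tested with and without 50% human serum. C. krusei ATCC 6258 and C. parapsilosis ATCC 22019 served as QC strains. Arithmetic means are reported, and geometric means were used for comparison.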

Candida albicans [3] = assay: Antimicrobial activity against Candida albicans 122 harboring FKS1 C1946A mutant gene and FKS1 hotspot1 P649H mutant gene by M27-A3 method in presence of 50% human serum; type: functional; summary of the method: as §2
Candida albicans [4] = assay: Activity at Candida albicans 177 1,3-beta-D-glucan synthase subunit FKS1p T1922C mutant
Summary of the method: (§3)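 Product-entrapped 1,3-β-D-glucan synthase from cells grown in YPD at 37°C to early stationary phase. Wells held 50 mM HEPES pH 7.5, 10% glycerol, 1.5 mg/ml BSA, 25 mM KF, 1 mM EDTA, 25 μM GTP-γ-S, 1 μg enzyme and [3H]UDPG (0.015–2 mM). Reactions ran 60 min at 25°C. Vmax and Km came from Lineweaver-Burke plots, in triplicate.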

[5] = Inhibition of Candida albicans A15 1,3-beta-D-glucan synthase subunit FKS1p T1933Y mutant; summary of the method: as §1
[6] = Inhibition of Candida albicans 194 1,3-beta-D-glucan synthase subunit FKS1p C1934T/G4082R mutant; summary of the method: as §1
Candida albicans [7] = assay: Antimicrobial activity against Candida albicans 89 harboring FKS1 C1934A mutant gene and FKS1 hotspot1 S645Y mutant gene by M27-A3 method; type: functional; summary of the method: as §2
[8] = Inhibition of Candida albicans 177 1,3-beta-D-glucan synthase subunit FKS1p T1922C mutant; summary of the method: as §1
Candida albicans [9] = assay: Activity at Candida albicans A15-10 1,3-beta-D-glucan synthase subunit FKS1p T1933C mutant
Candida albicans [10] = assay: Antimicrobial activity against Candida albicans 5415 harboring FKS1 T1933C mutant gene and FKS1 hotspot1 S645P mutant gene by M27-A3 method in presence of 50% human serum; type: functional; summary of the method: as §2
Candida albicans [11] = assay: Antimicrobial activity against Candida albicans A15 harboring FKS1 T1933Y mutant gene and FKS1 hotspot1 S645S/P mutant gene by M27-A3 method in presence of 50% human serum; type: functional; summary of the method: as §2
Candida albicans [12] = assay: Antimicrobial activity against Candida albicans 90 harboring FKS1 G4082R mutant gene and FKS1 hotspot2 R1361R/H mutant gene by M27-A3 method in presence of 50% human serum; type: functional; summary of the method: as §2
Candida albicans [13] = assay: Activity at Candida albicans 194 1,3-beta-D-glucan synthase subunit FKS1p C1934T/G4082R mutant; summary of the method: as §3
Candida albicans [14] = assay: Antimicrobial activity against Candida albicans 3107 by M27-A3 method in presence of 50% human serum; type: functional; summary of the method: as §2
Candida albicans [15] = assay: Activity at Candida albicans 2762 1,3-beta-D-glucan synthase subunit FKS1p T1922C mutant; summary of the method: as §3
Candida albicans [16] = assay: Selectivity ratio of Ki for Candida albicans 119 1,3-beta-D-glucan synthase subunit FKS1p T1921C mutant to Ki for Candida albicans SC5314 wild type 1,3-beta-D-glucan synthase subunit FKS1p
Candida albicans [17] = assay: Selectivity ratio of Ki for Candida albicans A15 1,3-beta-D-glucan synthase subunit FKS1p T1933Y mutant to Ki for Candida albicans SC5314 wild type 1,3-beta-D-glucan synthase subunit FKS1p
Candida albicans [18] = assay: Selectivity ratio of Ki for Candida albicans 121 1,3-beta-D-glucan synthase subunit FKS1p G4082A mutant to Ki for Candida albicans SC5314 wild type 1,3-beta-D-glucan synthase subunit FKS1p
Candida albicans [19] = assay: Selectivity ratio of Ki for Candida albicans 194 1,3-beta-D-glucan synthase subunit FKS1p C1934T/G4082R mutant to Ki for Candida albicans SC5314 wild type 1,3-beta-D-glucan synthase subunit FKS1p
Candida albicans [20] = assay: Selectivity ratio of Ki for Candida albicans 2762 1,3-beta-D-glucan synthase subunit FKS1p T1922C mutant to Ki for Candida albicans SC5314 wild type 1,3-beta-D-glucan synthase subunit FKS1p
Candida albicans [21] = assay: Selectivity ratio of Ki for Candida albicans 85 1,3-beta-D-glucan synthase subunit FKS1p C1934T mutant to Ki for Candida albicans SC5314 wild type 1,3-beta-D-glucan synthase subunit FKS1p
Candida albicans [22] = assay: Selectivity ratio of Ki for Candida albicans A15-10 1,3-beta-D-glucan synthase subunit FKS1p T1933C mutant to Ki for Candida albicans SC5314 wild type 1,3-beta-D-glucan synthase subunit FKS1p
Candida albicans [23] = assay: Selectivity ratio of Ki for Candida albicans 90 1,3-beta-D-glucan synthase subunit FKS1p G4082R mutant to Ki for Candida albicans SC5314 wild type 1,3-beta-D-glucan synthase subunit FKS1p
Candida albicans [24] = assay: Selectivity ratio of Ki for Candida albicans 177 1,3-beta-D-glucan synthase subunit FKS1p T1922C mutant to Ki for Candida albicans SC5314 wild type 1,3-beta-D-glucan synthase subunit FKS1p
Candida albicans [25] = assay: Selectivity ratio of Ki for Candida albicans 5415 1,3-beta-D-glucan synthase subunit FKS1p T1933C mutant to Ki for Candida albicans SC5314 wild type 1,3-beta-D-glucan synthase subunit FKS1p
Candida albicans [26] = assay: Selectivity ratio of Ki for Candida albicans 89 1,3-beta-D-glucan synthase subunit FKS1p C1934A mutant to Ki for Candida albicans SC5314 wild type 1,3-beta-D-glucan synthase subunit FKS1p
Candida albicans [27] = assay: Selectivity ratio of Ki for Candida albicans 149 1,3-beta-D-glucan synthase subunit FKS1p G1942T mutant to Ki for Candida albicans SC5314 wild type 1,3-beta-D-glucan synthase subunit FKS1p
Candida albicans [28] = assay: Selectivity ratio of Ki for Candida albicans 122 1,3-beta-D-glucan synthase subunit FKS1p C1946A mutant to Ki for Candida albicans SC5314 wild type 1,3-beta-D-glucan synthase subunit FKS1p
Candida albicans [29] = assay: Selectivity ratio of Ki for Candida albicans 205 1,3-beta-D-glucan synthase subunit FKS1p T1933C mutant to Ki for Candida albicans SC5314 wild type 1,3-beta-D-glucan synthase subunit FKS1p

Row | SMILES | IC50 [1] [µg/mL] | Ki [1] [µg/mL] | MIC (Candida albicans [2]) [µg/mL] | MIC (Candida albicans [3]) [µg/mL] | Km (Candida albicans [4]) [µM] | Vmax (Candida albicans [4]) [nmol/min] | IC50 [5] [µg/mL] | IC50 [6] [µg/mL] | Ki [6] [µg/mL] | MIC (Candida albicans [7]) [µg/mL] | IC50 [8] [µg/mL] | Ki [8] [µg/mL] | Km (Candida albicans [9]) [µM] | Vmax (Candida albicans [9]) [nmol/min] | MIC (Candida albicans [10]) [µg/mL] | MIC (Candida albicans [11]) [µg/mL] | MIC (Candida albicans [12]) [µg/mL] | Km (Candida albicans [13]) [µM] | Vmax (Candida albicans [13]) [nmol/min] | MIC (Candida albicans [14]) [µg/mL] | also measured
1 | CCCCCOc1ccc(-c2cc(-c3ccc(C(=O)N[C@H]4C[C@@H](O)[C@@H](O)NC(=O)[C@@H]5[C@@H](O)[C@@H](C)CN5C(=O)[C@H]([C@H](O)CC(N)=O)NC(=O)[C@H]([C@H](O)[C@@H](O)c5ccc(O)c(OS(=O)(=O)O)c5)NC(=O)[C@@H]5C[C@@H](O)CN5C(=O)[C@H]([C@@H](C)O)NC4=O)cc3)no2)cc1 [MICAFUNGIN] (X1-[Orn(4R-OH,5R-OH)]T[Hyp][hTyr(3S-OH,4S-OH,3'-OSO3H)][Gln(3R-OH)][Pro(3S-OH,4S-Me)]; lactam 1-C) | 0.0188 (≈ 0.0148 µM) | 0.01547 (≈ 0.0122 µM) | 4 (≈ 3.15 µM) | 4 | 50 | 4.4 | 0.1773 (≈ 0.14 µM) | 1.765 (≈ 1.39 µM) | 0.49383 (≈ 0.389 µM) | 4 (≈ 3.15 µM) | 1.441 (≈ 1.13 µM) | 4.40423 (≈ 3.47 µM) | 91 | 3.26 | 8 | 2 | 4 | 61 | 5.81 | 0.5 | Km (Candida albicans [15]): 108 µM; Vmax (Candida albicans [15]): 3.57 nmol/min
2 | CC[C@H](C)C[C@H](C)CCCCCCCCC(=O)N[C@H]1C[C@@H](O)[C@@H](NCCN)NC(=O)[C@@H]2[C@@H](O)CCN2C(=O)[C@H]([C@H](O)CCN)NC(=O)[C@H]([C@H](O)[C@@H](O)c2ccc(O)cc2)NC(=O)[C@@H]2C[C@@H](O)CN2C(=O)[C@H]([C@@H](C)O)NC1=O [CASPOFUNGIN] | 0.0005 (≈ 0.000457 µM) | 0.00046 (≈ 0.000421 µM) | 8 (≈ 7.32 µM) | 4 | 50 | 4.4 | 0.2181 (≈ 0.199 µM) | 0.5307 (≈ 0.485 µM) | 0.46689 (≈ 0.427 µM) | 8 (≈ 7.32 µM) | 1.091 (≈ 0.998 µM) | 1.8176 (≈ 1.66 µM) | 91 | 3.26 | 8 | 8 | 4 | 61 | 5.81 | 0.33 | Km (Candida albicans [15]): 108 µM; Vmax (Candida albicans [15]): 3.57 nmol/min
3 | CCCCCOc1ccc(-c2ccc(-c3ccc(C(=O)N[C@H]4C[C@@H](O)[C@@H](O)NC(=O)[C@@H]5[C@@H](O)[C@@H](C)CN5C(=O)[C@H]([C@@H](C)O)NC(=O)[C@H]([C@H](O)[C@@H](O)c5ccc(O)cc5)NC(=O)[C@@H]5C[C@@H](O)CN5C(=O)[C@H]([C@@H](C)O)NC4=O)cc3)cc2)cc1 [ANIDULAFUNGIN] ({pTerphenylCO(4''-OnC5H11)}-[Orn(4R-OH,5R-OH)]T[Hyp][hTyr(3S-OH,4S-OH)]T[Pro(3S-OH,4S-Me)]; lactam 1-C) | 0.00183 (≈ 0.0016 µM) | 0.00063 (≈ 0.000553 µM) | 4 (≈ 3.51 µM) | 8 | 50 | 4.4 | 0.1287 (≈ 0.113 µM) | 0.782 (≈ 0.686 µM) | 0.29924 (≈ 0.262 µM) | 2 (≈ 1.75 µM) | 2.622 (≈ 2.3 µM) | 4.34233 (≈ 3.81 µM) | 91 | 3.26 | 8 | 2 | 4 | 61 | 5.81 | 0.25 | Ratio Ki (Candida albicans [16]): > 100; Ratio Ki (Candida albicans [17]): > 100; Ratio Ki (Candida albicans [18]): > 100; Ratio Ki (Candida albicans [19]): > 100; Ratio Ki (Candida albicans [20]): > 100; Ratio Ki (Candida albicans [21]): > 100; Ratio Ki (Candida albicans [22]): > 100; Ratio Ki (Candida albicans [23]): > 100; Ratio Ki (Candida albicans [24]): > 100; Ratio Ki (Candida albicans [25]): > 100; Ratio Ki (Candida albicans [26]): > 100; Ratio Ki (Candida albicans [27]): > 100; Ratio Ki (Candida albicans [28]): > 100; Km (Candida albicans [15]): 108 µM; Vmax (Candida albicans [15]): 3.57 nmol/min; Ratio Ki (Candida albicans [29]): > 100
